This is an account of results in ChEMBL document CHEMBL4346698, “Discovery and optimization of thienopyridine derivatives as novel urea transporter inhibitors” (Eur J Med Chem, 2019).

Activity calls are given as the source filed them. The rule behind the calls is not given here.

One assay deals with T1, Urea transporter 1 (Homo sapiens, UniProt Q13336).
T1 sequence (Q13336 whole entry): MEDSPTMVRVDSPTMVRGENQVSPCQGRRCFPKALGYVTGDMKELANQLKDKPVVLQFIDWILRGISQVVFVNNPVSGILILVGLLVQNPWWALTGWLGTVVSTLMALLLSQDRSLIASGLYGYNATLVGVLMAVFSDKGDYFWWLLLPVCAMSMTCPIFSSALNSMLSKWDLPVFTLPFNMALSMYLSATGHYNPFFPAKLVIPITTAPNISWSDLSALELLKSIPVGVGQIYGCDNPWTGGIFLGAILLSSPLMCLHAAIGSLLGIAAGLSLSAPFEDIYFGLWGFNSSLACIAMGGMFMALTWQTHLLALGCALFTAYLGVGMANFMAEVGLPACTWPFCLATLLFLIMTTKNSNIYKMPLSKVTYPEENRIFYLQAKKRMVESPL
The assay can be described thus: Inhibition of urea transporter B in human erythrocytes incubated for 6 mins by spectrophotometric analysis based erythrocyte lysis assay. In kind it is cell-based.
Consider `CC(=O)c1sc2nc3ccc(C)cc3cc2c1N`, for which it took 1.72 µM to reach half-maximal inhibition (IC50).

The target in another assay is T2, Urea transporter 1 (Rattus norvegicus, UniProt P97689).
T2 sequence (P97689 whole entry): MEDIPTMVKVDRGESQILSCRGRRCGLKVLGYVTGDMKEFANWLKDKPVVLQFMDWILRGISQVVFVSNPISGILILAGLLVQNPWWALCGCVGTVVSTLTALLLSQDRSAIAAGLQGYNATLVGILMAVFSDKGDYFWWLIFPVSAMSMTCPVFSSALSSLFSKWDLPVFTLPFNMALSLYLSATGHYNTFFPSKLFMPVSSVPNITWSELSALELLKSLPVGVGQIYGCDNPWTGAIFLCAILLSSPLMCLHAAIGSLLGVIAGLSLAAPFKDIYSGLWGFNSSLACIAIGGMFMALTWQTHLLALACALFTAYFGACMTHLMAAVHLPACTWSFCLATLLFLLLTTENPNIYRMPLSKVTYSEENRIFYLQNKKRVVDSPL
The assay can be described thus: Inhibition of urea transporter B in Sprague-Dawley rat erythrocytes incubated for 6 mins by spectrophotometric analysis based erythrocyte lysis assay. In kind it is cell-based. The method in brief:
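Blood came from 8-week-old male SD rats. Erythrocytes were held at 2% hematocrit in hyperosmolar PBS with 1.25 M urea and 5 mM glucose for 2 h at ambient temperature. Compound in DMSO was added for 6 min, then the cells were diluted 1:10 into isotonic PBS. Lysis was read as A710 within 5 min and normalised to same-plate no-lysis (isotonic PBS) and full-lysis (water) controls.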
With `COC(=O)c1sc2nc(C)c(OC)cc2c1N`, it took 5.46 µM to reach half-maximal inhibition (IC50).

Consider `COC(=O)c1sc2nc3ccccc3cc2c1N`, for which 0.22 µM corresponded to half-maximal inhibition (IC50). For `COC(=O)c1sc2nc(C(=O)N3CCOCC3)ccc2c1N`, the IC50 (commonly the concentration that gives 50% inhibition) was above 10 µM. On the same count and under the same terms, the result for `COC(=O)c1sc2nc(C)c(N)cc2c1N` reads 0.54 µM. On the same count and under the same terms, under `CCc1cc2c(N)c(C(=O)OC)sc2nc1C` stands 0.71 µM; under `CCNC(=O)c1cc2c(N)c(C(=O)OC)sc2nc1C`, above 10 µM. Consider `COC(=O)c1sc2nc(C)cc(C)c2c1N`, for which the IC50 was 2.54 µM. This counts as single-digit micromolar. The same measure, in the same setting: the result for `COc1ccc2nc3sc(C(N)=O)c(N)c3cc2c1` reads above 10 µM. For the compound `COC(=O)CC(=O)c1sc2nc3ccc(OC)cc3cc2c1N`, the IC50 was above 10 µM. On the same count and under the same terms, the result for `CNC(=O)c1sc2nc3ccc(OC)cc3cc2c1N` reads above 10 µM; that for `COC(=O)c1sc2nc(C)c(F)cc2c1N`, above 10 µM. On to `COC(=O)c1sc2nc(C)cc(C(F)(F)F)c2c1N`, for which the IC50 was 6.12 µM. Regarding `COc1ccc2nc3sc(C(=O)N4CCOCC4)c(N)c3cc2c1`, the IC50 was above 10 µM. On the same count and under the same terms, under `COc1ccc2nc3sc(C(C)=O)c(N)c3cc2c1` stands 1.63 µM; under `COC(=O)c1sc2nc(C)c(-c3ccccc3)cc2c1N`, 3.29 µM.

`COC(=O)c1sc2nc3ccc(F)cc3cc2c1N` displayed an IC50 of 0.16 µM. Same read-out and setting: the result for `COC(=O)c1sc2nc(C)c(NC(C)=O)cc2c1N` reads 3.47 µM; that for `COC(=O)c1sc2nc3c(C)cc(C)cc3cc2c1N`, 0.61 µM; that for `CC(=O)c1sc2nc3ccc(C)cc3cc2c1N`, 3.51 µM. In turn, `COC(=O)c1sc2nc(-c3ccccc3)ccc2c1N` came in with an IC50 of 3.36 µM. In turn, `COC(=O)c1sc2nc(C)c(N(C)C)cc2c1N` gave an IC50 of 3.75 µM. Same read-out and setting: the result for `COC(=O)CNC(=O)c1sc2nc3ccc(OC)cc3cc2c1N` reads above 10 µM; that for `COC(=O)c1sc2nc3ccc(OC)cc3cc2c1N`, 0.22 µM; that for `COC(=O)c1sc2nc3ccc(Br)cc3cc2c1N`, 0.27 µM. Same read-out and setting: the result for `COc1ccc2nc3sc(C(=O)O)c(N)c3cc2c1` reads above 10 µM; that for `CCOC(=O)c1cnc2sc(C(=O)OC)c(N)c2c1`, above 10 µM. Same read-out and setting: the result for `COC(=O)c1sc2nc(C)ccc2c1N` reads 1.3 µM; that for `COC(=O)c1sc2nc3ccc(C)cc3cc2c1N`, 0.23 µM. `COC(=O)c1sc2nc(C)c(C(C)=O)cc2c1N` came in with an IC50 of 0.91 µM. `CNC(=O)c1cc2c(N)c(C(=O)OC)sc2nc1C`: the IC50 was above 10 µM. The same measure, in the same setting: the result for `COC(=O)c1sc2nc(C)c(Br)cc2c1N` reads 8.47 µM; that for `COC(=O)c1sc2nc(C)c([N+](=O)[O-])cc2c1N`, above 10 µM; that for `COC(=O)c1sc2nc(C)c(C(=O)N3CCOCC3)cc2c1N`, above 10 µM. Consider `COc1ccc2nc3sc(S(=O)(=O)N(C)C)c(N)c3cc2c1`, for which the IC50 was above 10 µM. The same measure, in the same setting: the result for `CCOC(=O)c1sc2nc3ccc(OC)cc3cc2c1N` reads above 10 µM. The compound `COC(=O)c1sc2nc(C)c(NS(C)(=O)=O)cc2c1N` registered an IC50 of 6.42 µM.

The subject of another assay is Rattus norvegicus. Kind of assay: Diuretic activity in Sprague-Dawley rat assessed as increase in urine output at 100 mg/kg, sc measured after 10 hrs. Format: functional, organism-based. The gist of the method: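 SD rats housed in metabolic cages received a subcutaneous injection of 100 mg/kg in 40% 2-hydroxypropyl-β-cyclodextrin, with the vehicle alone as control. Urine output was collected for 10 h after dosing. n=5, mean + SD.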
In the case of `COC(=O)c1sc2nc(C)c(N)cc2c1N`, the result was Active.
